The nature of data set [1]: Isoaspartyl content of peptides. In kind it is physicochemical. The settings on record: tested at 250 pmol. In a few lines: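 Isoaspartate quantified by radiolabelled methyl incorporation using protein isoaspartyl methyltransferase and S-adenosyl-L-[methyl-3H]methionine, following the ISOQUANT kit protocol. Each peptide preparation was tested at 250 pmol. The manufacturer's standard gave an estimated 1,754 cpm per pmol. Batches had been stored frozen or at 4°C.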

In the next data set the test system is type B T cells. Put plainly: Type B T cell hybridomas, recognition. In kind it is cell-based. The following applies: none of the type B triggered up to the value. In a few lines: (§1)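 IL-2 release assay: I-Ak-expressing M12.C3.F6 B lymphoma cells (5 × 104) were incubated with T cell hybridomas (5 × 104) and decreasing doses of antigen (native HEL or HEL 48–61 peptide) in MEM with 10% FCS for 18 h. Supernatants went to IL-2-dependent CTLL-2 cells cultured 40 h, with [3H]thymidine for the last 24 h.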

The test system of another data set is type A T cells. Description: Type A T cell hybridomas, recognition. In kind it is cell-based. The following applies: all type A T cells in Table 1. The essentials: as §1
Another data set concerns T cell proliferation. The settings on record: in words; cited from earlier work.
Where [2] appears, read: batch RD (7/00), tryptic peptide from HEL.
The mark [3] stands for this setting: batch Abbt (6/98), commercial source.

Where only a bound is given, the exact number is not on record here.

With 46–61: tryptic peptide from HEL, in data set [1] (setting [2]), the percentage of isoaspartyl worked out at 0.9% and the pmol of isoaspartyl came out at 2.1 pmol.
In data set [1] (batch 1387 (8/99)), “48–63: HEL peptide 48–63, batches 1387 and Abbt (commercial source) (DGSTDYGILQINSRWW; UniProt P00698 66-81, looked up, fragment)” came in with a percentage of isoaspartyl of 0.1% and a pmol of isoaspartyl of 0.3 pmol. For the same substance, in data set [1] (setting [3]), the percentage of isoaspartyl is recorded as 0 (0%) and the pmol of isoaspartyl is given as 0 (0%) pmol.
“HEL: HEL was purchased from Sigma-Aldrich”: the “HEL concentration up to which none of the type B T cells were triggered” value in the data set on type B T cells is more than 10 µM. The “HEL concentration triggering all type A T cells” value with type A T cells was approximately 0.1 µM.
As to “murine cytochrome c peptide, residues 90–104: murine cytochrome c peptide, residues 90–104 (ERADLIAYLKKATNE; UniProt P62897 91-105, looked up, fragment)”, the “T cell proliferation after immunization of mice” value in the data set on T cell proliferation is “did not trigger T cell proliferation”.

The values are drawn from PMC2193507 (The Journal of Experimental Medicine, 2001).
